# Measurements reported in ChEMBL document CHEMBL1136939, “Fluorinated isatin derivatives. Part 2. New N-substituted 5-pyrrolidinylsulfonyl isatins as potential tools for molecular imaging of caspases in apoptosis” (J Med Chem, 2009).
# Legend:
# [1] = biological target: T1, Caspase-1 (Homo sapiens, UniProt P29466); assay: Inhibition of human recombinant caspase 1 assessed as accumulation of cleaved fluorogenic 7-amino-4-methylcoumarin after 10 mins
# T1 sequence (P29466 whole entry): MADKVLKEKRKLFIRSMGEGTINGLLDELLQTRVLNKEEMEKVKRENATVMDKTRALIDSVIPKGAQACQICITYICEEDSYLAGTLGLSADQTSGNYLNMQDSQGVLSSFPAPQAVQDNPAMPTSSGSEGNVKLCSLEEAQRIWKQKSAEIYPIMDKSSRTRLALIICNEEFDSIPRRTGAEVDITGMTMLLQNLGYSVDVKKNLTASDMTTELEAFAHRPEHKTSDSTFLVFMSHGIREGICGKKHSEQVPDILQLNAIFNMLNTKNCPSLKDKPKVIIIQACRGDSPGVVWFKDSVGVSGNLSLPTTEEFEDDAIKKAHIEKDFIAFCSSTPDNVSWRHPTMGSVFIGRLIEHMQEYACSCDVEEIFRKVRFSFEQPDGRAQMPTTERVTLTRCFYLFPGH
# Summary of the method: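 Ac-YVAD-AMC substrate, 10 µM final. Enzyme at 0.5 units per assay is preincubated 10 min at 37 °C with compound in DMSO, single doses 5 pM–500 µM final. Substrate is then added and reacts 10 more min. AMC is read at ex 360/em 460 nm. IC50 comes from nonlinear regression, mean ± SD of three assays.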
# [2] = biological target: T2, Caspase-3 (Homo sapiens, UniProt P42574); assay: Inhibition of human recombinant caspase 3 assessed as accumulation of cleaved fluorogenic 7-amino-4-methylcoumarin after 10 mins
# T2 sequence (P42574 whole entry): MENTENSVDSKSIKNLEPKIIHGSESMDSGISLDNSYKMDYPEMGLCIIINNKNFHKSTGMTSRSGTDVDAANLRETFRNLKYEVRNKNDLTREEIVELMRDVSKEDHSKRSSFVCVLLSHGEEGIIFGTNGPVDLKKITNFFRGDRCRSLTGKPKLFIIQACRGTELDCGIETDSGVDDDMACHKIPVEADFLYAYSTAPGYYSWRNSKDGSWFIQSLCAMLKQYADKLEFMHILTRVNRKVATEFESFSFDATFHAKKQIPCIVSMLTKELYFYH
# Summary of the method: (§1)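 Ac-DEVD-AMC substrate, 10 µM final. Enzyme at 0.5 units per assay is preincubated 10 min at 37 °C in reaction buffer with compound in DMSO at 5 pM–500 µM final. Substrate reacts a further 10 min. AMC fluorescence is read at 360/460 nm. IC50 by nonlinear regression, mean ± SD of three assays.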
# [3] = biological target: T3, Caspase-6 (Homo sapiens, UniProt P55212); assay: Inhibition of human recombinant caspase 6 assessed as accumulation of cleaved fluorogenic 7-amino-4-methylcoumarin after 10 mins
# T3 sequence (P55212 whole entry): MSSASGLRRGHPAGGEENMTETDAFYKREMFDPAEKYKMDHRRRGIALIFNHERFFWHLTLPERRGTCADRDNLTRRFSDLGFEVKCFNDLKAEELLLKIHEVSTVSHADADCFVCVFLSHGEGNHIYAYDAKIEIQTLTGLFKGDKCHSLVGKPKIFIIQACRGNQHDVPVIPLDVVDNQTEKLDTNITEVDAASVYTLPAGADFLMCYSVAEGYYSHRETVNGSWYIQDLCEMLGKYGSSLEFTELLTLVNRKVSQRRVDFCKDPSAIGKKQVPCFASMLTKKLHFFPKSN
# Summary of the method: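 Substrate Ac-VEID-AMC at 10 µM final, added after the enzyme (0.5 units per assay) has been preincubated 10 min at 37 °C with compound in DMSO at single doses of 5 pM–500 µM. Reaction runs 10 min, then AMC is read at ex 360, em 460 nm. IC50 by nonlinear regression; mean ± SD, n=3.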
# [4] = biological target: T4, Caspase-7 (Homo sapiens, UniProt P55210); assay: Inhibition of human recombinant caspase 7 assessed as accumulation of cleaved fluorogenic 7-amino-4-methylcoumarin after 10 mins; summary of the method: as §1
# T4 sequence (P55210 whole entry): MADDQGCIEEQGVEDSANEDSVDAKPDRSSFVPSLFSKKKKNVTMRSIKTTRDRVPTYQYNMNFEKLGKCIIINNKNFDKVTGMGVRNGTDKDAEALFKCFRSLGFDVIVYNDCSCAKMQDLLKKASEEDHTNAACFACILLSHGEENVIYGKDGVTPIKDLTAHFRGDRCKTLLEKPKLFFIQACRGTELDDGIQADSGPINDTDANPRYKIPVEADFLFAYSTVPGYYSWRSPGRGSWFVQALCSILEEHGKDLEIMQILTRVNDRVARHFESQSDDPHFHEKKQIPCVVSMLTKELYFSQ
IC50 [1] [nM],IC50 [2] [nM],IC50 [3] [nM],IC50 [4] [nM],Structure (SMILES)
> 500000,9.3,> 500000,7.2,C=Cc1ccc(CN2C(=O)C(=O)c3cc(S(=O)(=O)N4CCC[C@H]4COC)ccc32)cc1
> 500000,10,> 500000,0.6,C=CCOc1ccc(CN2C(=O)C(=O)c3cc(S(=O)(=O)N4CCC[C@H]4COC)ccc32)cc1
> 500000,43,> 500000,16,COC[C@@H]1CCCN1S(=O)(=O)c1ccc2c(c1)C(=O)C(=O)N2Cc1ccc(C(F)CBr)cc1 (stereo partly drawn)
> 500000,80,> 500000,7.6,COC[C@@H]1CCCN1S(=O)(=O)c1ccc2c(c1)C(=O)C(=O)N2Cc1ccc(C(F)CO)cc1 (stereo partly drawn)
> 500000,145,> 500000,5,COC[C@@H]1CCCN1S(=O)(=O)c1ccc2c(c1)C(=O)C(=O)N2Cc1ccc(OCC(O)CF)cc1 (stereo partly drawn)
> 500000,6.6,> 500000,1.9,COC[C@@H]1CCCN1S(=O)(=O)c1ccc2c(c1)C(=O)C(=O)N2Cc1ccc(C2CO2)cc1 (stereo partly drawn)

# The next lines start with the molecule.
Structure (SMILES),IC50 [1] [nM],IC50 [2] [nM],IC50 [3] [nM],IC50 [4] [nM]
COC[C@@H]1CCCN1S(=O)(=O)c1ccc2c(c1)C(=O)C(=O)N2C[C@H]1CO1,3160,17,> 500000,9
CN1C(=O)C(=O)c2cc(S(=O)(=O)N3CCC[C@H]3COc3ccccc3)ccc21,> 500000,2.4,> 500000,304
COC[C@@H]1CCCN1S(=O)(=O)c1ccc2c(c1)C(=O)C(=O)N2CCC(O)CF (stereo partly drawn),> 500000,3.6,> 500000,99
O=C1Nc2ccc(S(=O)(=O)N3CCC[C@H]3COc3ccccc3)cc2C1=O,> 500000,,> 500000,
C=CCCCCCCCCCN1C(=O)C(=O)c2cc(S(=O)(=O)N3CCC[C@H]3COC)ccc21,> 500000,74,> 500000,111
COC[C@@H]1CCCN1S(=O)(=O)c1ccc2c(c1)C(=O)C(=O)N2CCC(O)CO (stereo partly drawn),> 500000,275,> 500000,61
COC[C@@H]1CCCN1S(=O)(=O)c1ccc2c(c1)C(=O)C(=O)N2Cc1ccc(OCC2CO2)cc1 (stereo partly drawn),> 500000,42,> 500000,2.4
COC[C@@H]1CCCN1S(=O)(=O)c1ccc2c(c1)C(=O)C(=O)N2,> 500000,,> 500000,
C=CCN1C(=O)C(=O)c2cc(S(=O)(=O)N3CCC[C@H]3COC)ccc21,> 500000,25,> 500000,24
COC[C@@H]1CCCN1S(=O)(=O)c1ccc2c(c1)C(=O)C(=O)N2C[C@H](O)CF,> 500000,19,> 500000,349
COC[C@@H]1CCCN1S(=O)(=O)c1ccc2c(c1)C(=O)C(=O)N2CC(F)(F)CBr,,1880,,1660
COC[C@@H]1CCCN1S(=O)(=O)c1ccc2c(c1)C(=O)C(=O)N2CCCCCCCCCC1CO1 (stereo partly drawn),> 500000,23,> 500000,61
COC[C@@H]1CCCN1S(=O)(=O)c1ccc2c(c1)C(=O)C(=O)N2CCC1CO1 (stereo partly drawn),> 500000,151,> 500000,68
COC[C@@H]1CCCN1S(=O)(=O)c1ccc2c(c1)C(=O)C(=O)N2C[C@H](O)CO,> 500000,11,> 500000,43
C=CCCN1C(=O)C(=O)c2cc(S(=O)(=O)N3CCC[C@H]3COC)ccc21,> 500000,31,> 500000,50
